Screening data deposited in PubChem by several laboratories.
NPY-Y2 antag: antagonists of human neuropeptide Y receptor Y2 | NPY-Y2 expressing cells, antagonist mode | hit rate 0.99% among 140,000 | inhibition, % at 2.7 µM; in the data active = inhibition above about 17%
Measles CPE: protection of cells from measles virus; Measles virus-infected cells, CPE protection, absorbance; protection (pct of control), % at 4 µM; hit rate 1.5% among 140,000; AID 841; in the data active = protection mostly above about 24%, no sharp cut-off; inactive = mostly below about 26%
MDM2 E3 inh: inhibitors of human Mdm2 E3 ubiquitin ligase | cell-based MDM2 ubiquitination luciferase reporter, 2 h; 0 = plate control, 100 = twice control, blank-subtracted | signal enhancement, % at 5 µM | hit rate 0.11% among 210,000 | AID 1230;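 active = signal enhancement of 30% or more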;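 also: luminescence tracks abundance of the self-degrading MDM2-luciferase fusion protein; higher signal means inhibition of MDM2 E3 ligase activity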
Target sequence (Q00987 whole entry, looked up, the tested form may be a part): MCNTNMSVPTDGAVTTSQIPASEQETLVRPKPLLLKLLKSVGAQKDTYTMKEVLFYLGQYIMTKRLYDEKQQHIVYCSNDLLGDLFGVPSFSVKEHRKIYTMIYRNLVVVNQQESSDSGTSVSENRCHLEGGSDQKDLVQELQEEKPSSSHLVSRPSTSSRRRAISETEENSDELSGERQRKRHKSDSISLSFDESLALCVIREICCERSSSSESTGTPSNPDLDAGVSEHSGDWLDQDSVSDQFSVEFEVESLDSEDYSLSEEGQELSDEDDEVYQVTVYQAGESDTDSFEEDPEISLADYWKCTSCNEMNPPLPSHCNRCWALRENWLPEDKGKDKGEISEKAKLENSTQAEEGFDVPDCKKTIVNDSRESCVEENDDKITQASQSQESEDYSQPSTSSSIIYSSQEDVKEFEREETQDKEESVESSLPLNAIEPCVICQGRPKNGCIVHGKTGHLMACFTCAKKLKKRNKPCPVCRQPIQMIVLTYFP
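Buffer or medium: Cells held in DMEM | Assay system: Stable mammalian line carrying autodegrading MDM2–luciferase fusion reporter | Quantity: 2000 cells/well | Times: 4 h settle plus 2 h compound, 37 °C | Doses: One concentration, 5 µM, with 0.2% DMSO | Technique: Luminescence with SteadyLite reagent, 15 min at room temperature | Benchmarks: Plate controls and plate blanks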
NPY1 pot ag: human NPY-Y1 potentiation or agonism, primary screen; P25929; NPY-Y1 expressing cells, potentiator/agonist activation; activation, % at 3.6 µM; hit rate 0.37% among 220,000; in the data active = activation above about 33%, passing the limit was not always enough;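 also: cells stimulated with NPY at EC10 then isoproterenol at EC100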
NPY2 pot ag: potentiates or activates human NPY-Y2 receptor. cells expressing NPY-Y2, potentiator/agonist read-out. activation, % at 3.6 µM. hit rate 0.45% among 220,000. AID 1359; in the data active = activation above about 27%;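 also: cells stimulated with NPY near EC25 plus isoproterenol at EC100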
NPY Y1 blocker: blocks the human neuropeptide Y Y1 receptor | HEK293-CNG Y1 cells, membrane potential fluorescence; NPY at EC95, then isoproterenol | P25929 | inhibition, % at 3.6 µM | hit rate 1% among 200,000;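 active = inhibition above the campaign mean inhibition of all tested compounds plus 3 SD, cut at about 20% in these data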
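Test system: HEK293 cells co-expressing NPY Y1 receptor and cyclic-nucleotide gated channel; Also added: NPY (25 nM), isoproterenol (1 µM), Ro 20-1724 (25 µM); Compound dosing: one concentration, 3.6 µM, in 0.4% DMSO; Timing: dye 3 h, compound 60 min room temperature, stimulation 45 min; Technique: Membrane-potential fluorescent dye readout.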
Each line names hits and unclear results; the compound was inactive in the other large screens. In the library only some 2.8% were active in any assay of this set; here they are far more common.

CC1CCCN(CCOc2ccc3ccccc3c2Br)C1 (stereo unspecified)	none (no result: NPY-Y2 antag, Measles CPE)
CC1CC(C)CN(C(=O)c2ccc3c(c2NCCO)C(=O)c2ccccc2C3=O)C1 (stereo unspecified)	NPY1 pot ag 55.3, NPY2 pot ag 48.6
CSc1ccc(N2C(=O)NC3(CCCCC3)C2=O)cc1	none
COc1cc(CO)cc(Br)c1OCC(=O)Nc1cccc2ccccc12	none (no result: NPY-Y2 antag, Measles CPE)
CC(C)c1ccccc1OCC(=O)NCC(c1cccs1)N1CCOCC1 (stereo unspecified)	Measles CPE 29
CN=c1scc(-c2ccccc2F)n1/N=C/c1ccc(O)c(O)c1O	NPY1 pot ag 42, NPY2 pot ag 29 (no result: NPY-Y2 antag, Measles CPE)
CCCCOc1ccc(C(=O)C(CN2CCOCC2)c2ccccc2)cc1 (stereo unspecified)	Measles CPE 41
Cc1cc2ncn(CC3CC3(Cl)Cl)c2cc1C (stereo unspecified)	none (no result: NPY-Y2 antag, Measles CPE)
O=C(Cc1c2ccccc2nc2ccccc12)c1ccccc1	Measles CPE 20
CC1CN(CC(O)COc2ccccc2C(C)(C)C)CC(C)O1 (stereo unspecified)	NPY1 pot ag 100.4, NPY2 pot ag 83.8
CC(=O)NC(CCS(C)(=O)=O)C(=O)Nc1ccc(C)c(F)c1 (stereo unspecified)	Measles CPE 57
CC(=O)Nc1ccc(S(=O)(=O)NNC(=O)COc2cc(C)ccc2C(C)C)cc1	Measles CPE 54.0
CC1CCCCC1NC(=O)/C(C#N)=C/c1ccccc1F (stereo unspecified)	none
Cc1cccc(C(C)(C)C)c1OCCn1ccnc1	Measles CPE 26
Cc1cc(OCCn2cc(/C(N)=N/O)c3ccccc32)ccc1Cl	none
Cn1nc(CSc2ccccc2)c(C=O)c1Cl	none (no result: NPY-Y2 antag, Measles CPE)
FC(F)(F)c1cccc(NCc2cn3cccnc3n2)c1	Measles CPE 55
O=C(COC(=O)c1cccs1)NCc1ccc2c(c1)OCO2	Measles CPE 96.9
CCOC(=O)c1cc(-c2ccc(C)cc2)n(CCC(=O)N2CCN(c3ccccn3)CC2)c1C	none
O=C(O)CCC(=O)Nc1nnc(C(F)(F)F)s1	none
CC(=O)ON1C(C)(C)Cc2noc(N)c2C1(C)C	NPY1 pot ag 56.2, NPY2 pot ag 55.0
Fc1ccc(CN2CCN(c3ncccn3)CC2)cc1	Measles CPE 36
Cc1cc(Cl)ccc1OCC(=O)NCc1ccncc1	Measles CPE 48
CCOCC(=O)Nc1cc(C(=O)Nc2cc(C)cc(C)c2)ccc1Cl	none (no result: NPY-Y2 antag, Measles CPE)
O=C(NC1CCCCCC1)c1cc(S(=O)(=O)N2CCCCC2)ccc1N1CCOCC1	NPY Y1 blocker 21 (no result: NPY-Y2 antag, Measles CPE)
CCn1c(COc2ccc(C)cc2)nnc1SCC(=O)Nc1cc(OC)ccc1OC	Measles CPE 49.1
CCOC(=O)CCCNC(=O)CSc1nc2ccc(OCC)cc2[nH]1	none (no result: NPY-Y2 antag, Measles CPE)
Cc1[nH]c(=O)[nH]c(=O)c1NC(=O)c1cccs1	Measles CPE 25
CCOC(=O)N1CCN(CC(O)COc2cc(C)ccc2C(C)C)CC1 (stereo unspecified)	Measles CPE 29.9, NPY1 pot ag 92.2, NPY2 pot ag 80.6
CCCCOc1cccc(C(=O)NNC(=S)NC2CCCCC2)c1	none
Cc1cccc(Cl)c1OCCCCn1ccnc1	none
CCOC(=O)C(C)(C)NS(=O)(=O)c1ccc(Cl)c([N+](=O)[O-])c1	none
N=C1C(c2ccccc2)=C(O)CN1CCO	none (no result: NPY-Y2 antag, Measles CPE)
CSc1nnc2c3ccccc3n(Cc3ccccc3)c2n1	none
O=C(Cn1cnc([N+](=O)[O-])n1)N/N=C/c1ccccc1O	none
CCOc1ccc(NCc2cc3c(C(C)(C)C)nn(-c4ccccc4)c3[nH]c2=O)cc1	NPY1 pot ag 56.0, NPY2 pot ag 35.2
CCOC(=O)Cn1c(=O)oc2cc(S(=O)(=O)N3CCCc4ccccc43)ccc21	none
CC(C)NS(=O)(=O)c1ccc(NC(=S)NC(=O)c2ccc(-c3ccccc3)cc2)cc1	Measles CPE 44
CC(C)(C)c1ccc(SCCc2cccnc2)cc1	none (no result: NPY-Y2 antag, Measles CPE, NPY Y1 blocker)
